Source: ChEMBL document CHEMBL1156071, “Novel L-xylose derivatives as selective sodium-dependent glucose cotransporter 2 (SGLT2) inhibitors for the treatment of type 2 diabetes” (J Med Chem, 2009)

Legend:
[1] = target: T1, Sodium/glucose cotransporter 2 (Homo sapiens, UniProt P31639); test: Inhibition of human SGLT2 expressed in HEK293 cells assessed as inhibition of [14C]alpha-methylglucopyranoside uptake; assay type: cell-based
T1 sequence (P31639 whole entry): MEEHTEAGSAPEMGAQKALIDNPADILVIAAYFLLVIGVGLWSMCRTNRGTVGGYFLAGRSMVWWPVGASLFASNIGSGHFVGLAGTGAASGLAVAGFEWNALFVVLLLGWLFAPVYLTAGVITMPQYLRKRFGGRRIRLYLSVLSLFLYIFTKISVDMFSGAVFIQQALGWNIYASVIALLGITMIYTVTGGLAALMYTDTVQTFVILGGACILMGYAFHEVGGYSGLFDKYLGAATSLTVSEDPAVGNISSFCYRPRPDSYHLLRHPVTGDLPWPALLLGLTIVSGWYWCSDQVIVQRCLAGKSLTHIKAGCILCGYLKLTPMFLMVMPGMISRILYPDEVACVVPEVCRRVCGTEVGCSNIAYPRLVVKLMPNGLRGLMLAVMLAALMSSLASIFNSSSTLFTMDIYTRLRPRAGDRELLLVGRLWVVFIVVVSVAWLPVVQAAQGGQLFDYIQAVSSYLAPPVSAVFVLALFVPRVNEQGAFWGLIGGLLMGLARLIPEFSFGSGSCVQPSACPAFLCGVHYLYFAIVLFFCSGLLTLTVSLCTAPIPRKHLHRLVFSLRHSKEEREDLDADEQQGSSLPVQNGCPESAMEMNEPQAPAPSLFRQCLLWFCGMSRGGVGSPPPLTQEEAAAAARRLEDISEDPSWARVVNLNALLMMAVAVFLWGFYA
Summary of the method: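 Cells stably expressing human SGLT2 were used to measure sodium-coupled uptake of [14C]α-methylglucopyranoside, a metabolically stable SGLT-specific glucose analogue. Uptake was measured across increasing compound concentrations, and IC50 was derived from the inhibition of uptake.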

[2] = target: T2, Sodium/glucose cotransporter 2 (Mus musculus, UniProt Q923I7); test: Inhibition of mouse SGLT2-mediated [14C]alpha-methylglucopyranoside uptake by cell based assay
T2 sequence (Q923I7 whole entry): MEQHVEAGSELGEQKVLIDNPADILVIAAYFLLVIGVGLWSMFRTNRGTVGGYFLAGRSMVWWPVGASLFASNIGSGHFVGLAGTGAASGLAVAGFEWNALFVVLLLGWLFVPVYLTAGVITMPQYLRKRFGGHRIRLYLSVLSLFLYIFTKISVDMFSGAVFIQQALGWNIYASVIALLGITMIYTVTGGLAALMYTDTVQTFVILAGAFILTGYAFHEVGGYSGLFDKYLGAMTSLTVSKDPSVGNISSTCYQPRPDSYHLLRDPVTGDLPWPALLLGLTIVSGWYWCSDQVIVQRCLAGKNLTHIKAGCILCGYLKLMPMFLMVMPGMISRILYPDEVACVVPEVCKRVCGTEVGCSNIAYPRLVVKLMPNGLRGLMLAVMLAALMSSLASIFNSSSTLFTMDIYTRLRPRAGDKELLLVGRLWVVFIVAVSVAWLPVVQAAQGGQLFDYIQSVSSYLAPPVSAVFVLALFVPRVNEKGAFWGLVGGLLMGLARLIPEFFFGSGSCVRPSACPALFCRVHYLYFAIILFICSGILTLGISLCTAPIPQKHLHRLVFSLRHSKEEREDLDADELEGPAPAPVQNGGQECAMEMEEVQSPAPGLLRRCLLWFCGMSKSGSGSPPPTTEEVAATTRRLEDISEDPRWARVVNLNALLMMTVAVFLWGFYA

[3] = Volume of distribution at steady state in mouse at 1 mg/kg, iv; assay type: ADME, organism-based; set-up: dose 1 mg/kg, route intravenous; conditions: in vivo, read-out: Vdss
[4] = Apparent oral clearance in mouse at 10 mg/kg, po; assay type: ADME, organism-based; set-up: dose 10 mg/kg, route oral; conditions: in vivo
[5] = AUC (0 to infinity) in mouse at 10 mg/kg, po; assay type: ADME, organism-based, Plasma; set-up: time infinity, dose 10 mg/kg, route oral; conditions: plasma
[6] = Cmax in mouse at 10 mg/kg, po; assay type: ADME, organism-based; set-up: dose 10 mg/kg, route oral; conditions: in vivo
Mus musculus [7] = test: Apparent volume of distribution with respect to the bioavailability in mouse at 1 mg/kg, iv; assay type: ADME, organism-based; conditions: in vivo
[8] = AUC (0 to infinity) in mouse at 1 mg/kg, iv; assay type: ADME, organism-based, Plasma; set-up: dose 1 mg/kg, route intravenous, time infinity; conditions: plasma
[9] = Half life in mouse at 1 mg/kg, iv; assay type: ADME, organism-based; set-up: dose 1 mg/kg, route intravenous; conditions: in vivo
Mus musculus [10] = test: Half life in mouse at 10 mg/kg, po; assay type: ADME, organism-based; set-up: dose 10 mg/kg, route oral; conditions: in vivo
Mus musculus [11] = test: Oral bioavailability in mouse at 10 mg/kg; assay type: ADME, organism-based; conditions: in vivo
[12] = Apparent volume of distribution with respect to the bioavailability in mouse at 10 mg/kg, po; assay type: ADME, organism-based; conditions: in vivo, read-out: Vc/F
[13] = Tmax in mouse at 10 mg/kg, po; assay type: ADME, organism-based; set-up: dose 10 mg/kg, route oral; conditions: in vivo
[14] = Mean resident time in mouse at 1 mg/kg, iv; assay type: ADME, organism-based; set-up: dose 1 mg/kg, route intravenous; conditions: in vivo
[15] = Mean resident time in mouse at 10 mg/kg, po; assay type: ADME, organism-based; set-up: dose 10 mg/kg, route oral; conditions: in vivo
[16] = AUC(last) in mouse at 10 mg/kg, po; assay type: ADME, organism-based, Plasma; set-up: time 0 - last, dose 10 mg/kg, route oral; conditions: plasma
[17] = Tmax in mouse at 1 mg/kg, iv; assay type: ADME, organism-based; set-up: dose 1 mg/kg, route intravenous; conditions: in vivo
[18] = Clearance in mouse at 1 mg/kg, iv; assay type: ADME, organism-based; set-up: dose 1 mg/kg, route intravenous; conditions: in vivo

SMILES	IC50 [1] [nM]	IC50 [2] [nM]	other results
CCOc1ccc(Cc2cc([C@@H]3OC(OC)C[C@H](O)[C@H]3O)ccc2Cl)cc1 (mixture of isomers)	> 30000	14000	–
CCOc1ccc(Cc2cc([C@@H]3OC(OCCO)[C@@H](O)[C@H](O)[C@H]3O)ccc2Cl)cc1 (mixture of isomers)	36	23	–
CCOc1ccc(Cc2cc([C@]3(C)OC(OC)[C@@H](O)[C@H](O)[C@H]3O)ccc2Cl)cc1 (mixture of isomers)	590	220	–
CCOc1ccc(Cc2cc([C@@H]3OC(OC)[C@H](F)[C@H](O)[C@H]3O)ccc2Cl)cc1 (mixture of isomers)	600	220	–
COCCOc1ccc(Cc2cc([C@@H]3OC(OC)[C@@H](O)[C@H](O)[C@H]3O)ccc2Cl)cc1 (mixture of isomers)	45	16	–

The next lines start with results.

IC50 [1] [nM]	IC50 [2] [nM]	SMILES	other results
4800	280	CCOc1ccc(Cc2cc([C@@H]3OC(OC)[C@@H](O)[C@H](O)[C@H]3O)ccc2Cl)cc1 (mixture of isomers; 7b)	–
1100	220	CCOc1ccc(Cc2cccc([C@@H]3OC(OC)[C@@H](O)[C@H](O)[C@H]3O)c2)cc1 (mixture of isomers)	–
25	7.1	CCOc1ccc(Cc2cc([C@@H]3OC(OC)[C@@H](O)[C@H](O)[C@H]3O)ccc2Cl)cc1 (mixture of isomers; 7a)	Vd [3]: 1.98 L/kg; CL/F [4]: 35.4 mL/min/kg; AUC(0-inf) [5]: 11.7 µM·h; Cmax [6]: 4.38 µM; Vc/F (Mus musculus [7]): 1.91 L/kg; AUC(0-inf) [8]: 1.91 µM·h; half-life [9]: 1.07 h; t1/2 (Mus musculus [10]): 2.76 h; F (Mus musculus [11]): 61.2%; Vd/F [12]: 8.48 L/kg; Tmax [13]: 0.38 h; MRT [14]: 1.62 h; MRT [15]: 4.6 h; AUC(0-t) [16]: 8.19 µM·h; Tmax [17]: 0.38 h; clearance [18]: 22.5 mL/min/kg
